Values after ≈ are worked out from the molar mass of the structure shown.
Columns and labels:
Type in all cases: functional
[1] = tested on: Bacillus cereus; test: Minimum inhibitory concentration (MIC) preventing growth of Bacillus cereus
[2] = tested on: Bacillus subtilis; test: Minimum inhibitory concentration (MIC) preventing growth of Bacillus subtilis
[3] = tested on: Escherichia coli; test: Minimum inhibitory concentration (MIC)preventing growth of Escherichia coli
[4] = tested on: Klebsiella pneumoniae; test: Minimum inhibitory concentration (MIC)preventing growth of Klebsiella pneumoniae
[5] = tested on: Morganella morganii; test: Minimum inhibitory concentration (MIC) preventing growth of Morganella morganii
[6] = tested on: Proteus vulgaris; test: Minimum inhibitory concentration (MIC) preventing growth of Proteus vulgaris
[7] = tested on: Staphylococcus epidermidis; test: Minimum inhibitory concentration (MIC) preventing growth of Staphylococcus epidermidis
[8] = tested on: Staphylococcus aureus; test: Minimum inhibitory concentration (MIC) preventing growth of […]
[9] = tested on: Enterococcus faecalis; test: Minimum inhibitory concentration (MIC) preventing growth of Streptococcus faecalis ATCC 10541
[10] = tested on: Enterobacter cloacae; test: Minimum inhibitory concentration (MIC)preventing growth of Enterobacter cloacae
[11] = tested on: Pseudomonas aeruginosa; test: Minimum inhibitory concentration (MIC)preventing growth of Pseudomonas aeruginosa
[12] = tested on: Escherichia coli; test: Efficacy on systemic infections after oral administration in mice was determined against Escherichia coli HM-42
In short: (§1)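 Mouse protection test using 4 groups of 10 mice. Mice were infected intraperitoneally with a bacterial suspension slightly above LD100. A single oral dose was given immediately after infection, with four doses, one per group, chosen from in vitro activity. Survival was scored after one week, and ED50 (total mg/kg protecting 50% of mice) was interpolated from group survival rates.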

[13] = tested on: Pseudomonas aeruginosa; test: Efficacy on systemic infections after oral administration in mice was determined against Pseudomonas aeruginosa HS-116; in short: as §1
[14] = tested on: Staphylococcus aureus; test: Efficacy on systemic infections after oral administration in mice was determined against […] HS-93; in short: as §1

Compound	MIC [1]	MIC [2]	MIC [3]	MIC [4]	MIC [5]	MIC [6]	MIC [7]	MIC [8]	MIC [9]	MIC [10]	MIC [11]	ED50 [12]	ED50 [13]	ED50 [14]
CC1(N)CN(c2c(F)c(N)c3c(=O)c(C(=O)O)cn(-c4ccc(F)cc4F)c3c2F)C1	0.06 µg/mL (≈ 0.137 µM)	0.06 µg/mL (≈ 0.137 µM)	0.12 µg/mL (≈ 0.275 µM)	0.25 µg/mL (≈ 0.573 µM)	0.12 µg/mL (≈ 0.275 µM)	0.25 µg/mL (≈ 0.573 µM)	0.06 µg/mL (≈ 0.137 µM)	0.06 µg/mL (≈ 0.137 µM)	0.03 µg/mL (≈ 0.0687 µM)	0.06 µg/mL (≈ 0.137 µM)	0.5 µg/mL (≈ 1.15 µM)	–	–	–
CC1(O)CN(c2c(F)cc3c(=O)c(C(=O)O)cn(C4CC4)c3c2F)C1	0.25 µg/mL (≈ 0.714 µM)	0.015 µg/mL (≈ 0.0428 µM)	0.5 µg/mL (≈ 1.43 µM)	0.5 µg/mL (≈ 1.43 µM)	0.5 µg/mL (≈ 1.43 µM)	0.5 µg/mL (≈ 1.43 µM)	0.25 µg/mL (≈ 0.714 µM)	0.25 µg/mL (≈ 0.714 µM)	1 µg/mL (≈ 2.85 µM)	0.5 µg/mL (≈ 1.43 µM)	4 µg/mL (≈ 11.4 µM)	–	–	–
CN(C)C1CN(c2nc3c(cc2F)c(=O)c(C(=O)O)cn3C2CC2)C1	0.12 µg/mL (≈ 0.346 µM)	0.015 µg/mL (≈ 0.0433 µM)	0.06 µg/mL (≈ 0.173 µM)	0.12 µg/mL (≈ 0.346 µM)	0.12 µg/mL (≈ 0.346 µM)	0.12 µg/mL (≈ 0.346 µM)	0.12 µg/mL (≈ 0.346 µM)	0.25 µg/mL (≈ 0.722 µM)	2 µg/mL (≈ 5.77 µM)	0.12 µg/mL (≈ 0.346 µM)	2 µg/mL (≈ 5.77 µM)	–	–	–
CC1(N)CN(c2cc3c(cc2F)c(=O)c(C(=O)O)cn3-c2ccc(F)cc2F)C1	0.25 µg/mL (≈ 0.62 µM)	0.12 µg/mL (≈ 0.298 µM)	0.12 µg/mL (≈ 0.298 µM)	0.12 µg/mL (≈ 0.298 µM)	0.25 µg/mL (≈ 0.62 µM)	0.25 µg/mL (≈ 0.62 µM)	0.25 µg/mL (≈ 0.62 µM)	0.25 µg/mL (≈ 0.62 µM)	0.12 µg/mL (≈ 0.298 µM)	0.25 µg/mL (≈ 0.62 µM)	2 µg/mL (≈ 4.96 µM)	–	–	–
CCn1cc(C(=O)O)c(=O)c2cc(F)c(N3CC(C)(N)C3)cc21	1 µg/mL (≈ 3.13 µM)	0.25 µg/mL (≈ 0.783 µM)	0.5 µg/mL (≈ 1.57 µM)	0.5 µg/mL (≈ 1.57 µM)	0.25 µg/mL (≈ 0.783 µM)	1 µg/mL (≈ 3.13 µM)	0.5 µg/mL (≈ 1.57 µM)	0.5 µg/mL (≈ 1.57 µM)	0.25 µg/mL (≈ 0.783 µM)	0.5 µg/mL (≈ 1.57 µM)	2 µg/mL (≈ 6.26 µM)	–	–	–
NC1CN(c2nc3c(cc2F)c(=O)c(C(=O)O)cn3-c2ccc(F)cc2F)C1	0.25 µg/mL (≈ 0.64 µM)	0.12 µg/mL (≈ 0.307 µM)	0.12 µg/mL (≈ 0.307 µM)	0.015 µg/mL (≈ 0.0384 µM)	0.25 µg/mL (≈ 0.64 µM)	0.5 µg/mL (≈ 1.28 µM)	0.25 µg/mL (≈ 0.64 µM)	0.25 µg/mL (≈ 0.64 µM)	2 µg/mL (≈ 5.12 µM)	0.12 µg/mL (≈ 0.307 µM)	2 µg/mL (≈ 5.12 µM)	1.5 mg/kg	75.2 mg/kg	5.3 mg/kg
CC1(N)CN(c2c(F)cc3c(=O)c(C(=O)O)cn(C(C)(C)C)c3c2F)C1	0.5 µg/mL (≈ 1.37 µM)	0.12 µg/mL (≈ 0.328 µM)	0.25 µg/mL (≈ 0.684 µM)	0.06 µg/mL (≈ 0.164 µM)	0.5 µg/mL (≈ 1.37 µM)	1 µg/mL (≈ 2.74 µM)	0.5 µg/mL (≈ 1.37 µM)	0.5 µg/mL (≈ 1.37 µM)	2 µg/mL (≈ 5.47 µM)	0.25 µg/mL (≈ 0.684 µM)	2 µg/mL (≈ 5.47 µM)	–	–	–
CCn1cc(C(=O)O)c(=O)c2c(N)c(F)c(N3CC(N)C3)c(F)c21	0.25 µg/mL (≈ 0.739 µM)	2 µg/mL (≈ 5.91 µM)	0.12 µg/mL (≈ 0.355 µM)	0.25 µg/mL (≈ 0.739 µM)	0.12 µg/mL (≈ 0.355 µM)	0.5 µg/mL (≈ 1.48 µM)	0.5 µg/mL (≈ 1.48 µM)	0.5 µg/mL (≈ 1.48 µM)	0.25 µg/mL (≈ 0.739 µM)	0.12 µg/mL (≈ 0.355 µM)	1 µg/mL (≈ 2.96 µM)	–	–	–
Nc1c(F)c(N2CC(N)C2)c(F)c2c1c(=O)c(C(=O)O)cn2-c1ccc(F)cc1F	0.06 µg/mL (≈ 0.142 µM)	0.015 µg/mL (≈ 0.0355 µM)	0.015 µg/mL (≈ 0.0355 µM)	0.06 µg/mL (≈ 0.142 µM)	0.03 µg/mL (≈ 0.071 µM)	0.12 µg/mL (≈ 0.284 µM)	0.06 µg/mL (≈ 0.142 µM)	0.03 µg/mL (≈ 0.071 µM)	0.06 µg/mL (≈ 0.142 µM)	0.015 µg/mL (≈ 0.0355 µM)	0.12 µg/mL (≈ 0.284 µM)	–	–	–
O=C(O)c1cn(C2CC2)c2cc(N3CC(O)C3)c(F)cc2c1=O	0.12 µg/mL (≈ 0.377 µM)	0.015 µg/mL (≈ 0.0471 µM)	0.12 µg/mL (≈ 0.377 µM)	0.12 µg/mL (≈ 0.377 µM)	0.25 µg/mL (≈ 0.785 µM)	0.12 µg/mL (≈ 0.377 µM)	0.12 µg/mL (≈ 0.377 µM)	0.12 µg/mL (≈ 0.377 µM)	1 µg/mL (≈ 3.14 µM)	0.12 µg/mL (≈ 0.377 µM)	2 µg/mL (≈ 6.28 µM)	–	–	–

Source: ChEMBL document CHEMBL1126625, “7-Azetidinylquinolones as antibacterial agents. Synthesis and structure-activity relationships” (J Med Chem, 1993)
